Measured values of several laboratories.
Lines come from different studies, so protocols differ.
Target: Serine/threonine-protein kinase Nek5 (NEK5, Homo sapiens, UniProt Q6P3R8)
One construct used (Q6P3R8 1-708): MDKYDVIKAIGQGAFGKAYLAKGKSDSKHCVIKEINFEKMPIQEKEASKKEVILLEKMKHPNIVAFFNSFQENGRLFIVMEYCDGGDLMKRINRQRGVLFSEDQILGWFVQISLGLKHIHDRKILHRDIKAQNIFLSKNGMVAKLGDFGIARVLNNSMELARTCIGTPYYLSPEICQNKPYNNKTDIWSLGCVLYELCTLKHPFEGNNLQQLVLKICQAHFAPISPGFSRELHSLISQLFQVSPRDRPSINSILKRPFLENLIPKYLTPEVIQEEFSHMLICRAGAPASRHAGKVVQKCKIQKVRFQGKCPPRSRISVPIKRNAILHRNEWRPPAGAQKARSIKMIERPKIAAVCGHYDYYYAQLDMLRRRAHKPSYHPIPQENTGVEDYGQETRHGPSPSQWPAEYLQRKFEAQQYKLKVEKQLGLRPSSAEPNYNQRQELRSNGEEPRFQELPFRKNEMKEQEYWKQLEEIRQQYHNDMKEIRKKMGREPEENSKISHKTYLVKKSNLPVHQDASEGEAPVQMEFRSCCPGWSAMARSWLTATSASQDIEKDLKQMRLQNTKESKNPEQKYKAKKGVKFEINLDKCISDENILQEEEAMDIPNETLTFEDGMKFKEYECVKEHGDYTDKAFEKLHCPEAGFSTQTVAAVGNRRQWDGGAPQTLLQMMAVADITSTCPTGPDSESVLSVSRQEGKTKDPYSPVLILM

| Compound | observed | technique | concentration | remaining binding [%] |
| --- | --- | --- | --- | --- |
| FC(F)(F)c1ccc2c(c1)nc(-c1cccnc1)n2C1CC1 | cell-free assay | competition with immobilised ligand | 1 µM | 100 |
| COc1cnc(Nc2cccc(S(N)(=O)=O)c2)nc1N1CCN(c2ccccc2)C(=O)C1 | binding | competition with immobilised ligand | 1 µM | 88 |
| O=C(NCC1CCOCC1)c1n[nH]cc1NC(=O)c1c(F)cccc1F | binding | competition with immobilised ligand | 1 µM | 100 |
| COc1ncc2cc3ccccc3nc2c1C#N | cell-free assay | competition with immobilised ligand | 5 µM | 88 |
| Cc1cnn2ncc(-c3ccnc(N(C)C)n3)c2c1 | binding |  | 1 µM | 100 |
| CCN1CCN(Cc2ccc(C(=O)Nc3ccc(C)c(Oc4ccc5c(c4)CC(=O)N5)c3)cc2C(F)(F)F)CC1 | binding | competition with immobilised ligand | 1 µM | 100 |
| Cn1nc(C(F)(F)F)cc1-c1cnc(N2CCc3cc(S(=O)(=O)Nc4c(F)cc(Cl)cc4F)cc(N4CCCC4=O)c32)nc1 | cell-free assay | competition with immobilised ligand | 1 µM | 86 |
| N[C@@H]1CCN(c2nccc(-c3cnn4ncccc34)n2)C1 | binding |  | 1 µM | 100 |
| O=C(c1ccc(Nc2ncc(Cl)c(-c3cc4ccccc4s3)n2)cc1)N1CCC(N2CCCC2)CC1 | binding | competition with immobilised ligand | 1 µM | 0 |
| CC1CCCN1c1nccc(-c2cnn3ncccc23)n1 (stereo not drawn) | binding |  | 1 µM | 100 |
| CNC(=O)[C@@H]1CC[C@@H](n2c(-c3ccc4cnccc4c3)nc3ccc(C(=O)NCc4cccc(C(N)=O)c4)cc32)C1 | binding | competition with immobilised ligand | 1 µM | 100 |
| Cc1cnc(Nc2ccc(C(=O)N3CCC(N4CCCC4)CC3)cc2)nc1-c1cc2ccccc2s1 | binding | competition with immobilised ligand | 1 µM | 0.1 |
| COc1ccc2c(O[C@@H]3C[C@H]4C(=O)N[C@]5(C(=O)O)CC5/C=C\CCCCC[C@H](NC(=O)OC5CCCC5)C(=O)N4C3)cc(-c3csc(NC(=O)C(C)C)n3)nc2c1C (stereo partly drawn) | cell-free assay | competition with immobilised ligand | 1 µM | 98 |
| c1cnn2ncc(-c3ccnc(N4CCC45COC5)n3)c2c1 | binding |  | 1 µM | 97 |
| Cc1cc(NC(=O)c2cccc(S(F)(F)(F)(F)F)c2)cc(-n2ccn3nc(-c4cccnc4)cc23)c1 | cell-free assay | competition with immobilised ligand | 1 µM | 86.8 |
| O=C(NCCCN1CCOCC1)c1ccc(Nc2ncc(Cl)c(-c3ccc(Cl)s3)n2)cc1 | binding | competition with immobilised ligand | 1 µM | 0 |
| O=C(Nc1cccnn1)N1CCC(=Cc2cccc(Oc3ccc(C(F)(F)F)cn3)c2)CC1 | cell-free assay | competition with immobilised ligand | 1 µM | 97 |
| C[C@H]1CCN(c2nccc(-c3cnn4ncccc34)n2)C1 | binding |  | 1 µM | 90 |
| FC(F)(F)Oc1cccc(-c2cnc3ccc(-c4ccncc4)nn23)c1 | cell-free assay | competition with immobilised ligand | 5 µM | 74 |
| CN(C)c1ncc(F)c(-c2cnn3ncccc23)n1 | binding |  | 1 µM | 88 |
| C[C@H](NC(=O)c1cnc2n1[C@](C)(Cc1ccc(C#N)cc1)C(=O)N2c1cc(Cl)c(F)c(Cl)c1)C(=O)NC1(c2ccccn2)CC1 | cell-free assay | competition with immobilised ligand | 1 µM | 100 |
